Assay [1] concerns Calf thymus DNA. The assay is described as follows: Thermal denaturation of calf thymus DNA at 18 h, incubation at 37 degree C. It is filed as nucleic-acid assay. The note with it: Bos taurus. The method in brief:
(§1)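 CT-DNA (100 μM) with ligand 20 μM (PBD/DNA molar ratio 1:5) in aqueous sodium phosphate buffer (10 mM sodium phosphate + 1 mM EDTA, pH 7.00±0.01). Incubated at 37 °C for 0 h or 18 h, then thermal helix→coil melting followed. ΔTm taken relative to DNA alone (Tm mean of 20 separate determinations). ΔTm values ±0.05–0.1 °C.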

For assay [2], the system named is Calf thymus DNA. The experiment in a line: Thermal denaturation of calf thymus DNA at 0 h, incubation at 37 degree C. Format: nucleic-acid assay. The note with it: Bos taurus. In outline:
as §1

In a further assay the test system is BT-549. The assay is described as follows: In vitro concentration required to produce 50% lethality against human breast BT-549 cell line. Format: functional. The note with it: read-out: LC50 (the source's name).
For another assay, the system named is OVCAR-8. The experiment in a line: In vitro concentration required to produce 50% lethality against human ovarian OVCAR-8 cell line. Format: functional. The note with it: read-out: LC50 (the source's name).
Another assay has as its system SN12C. The experiment in a line: In vitro concentration required to produce 50% lethality against human renal SN12C cell line. It is filed as functional. The note with it: read-out: LC50 (the source's name).
The test system of a further assay is TK-10. The assay is described as follows: In vitro concentration required to produce 50% lethality against human renal TK-10 cell line. Format: functional. The note with it: read-out: LC50 (the source's name).
A further assay relates to HOP-62. The assay is described as follows: In vitro concentration required to produce 50% lethality against human non small cell lung HOP-62 cell line. Format: functional. The note with it: read-out: LC50 (the source's name).
Another assay concerns NCI-H226. The experiment in a line: In vitro concentration required to produce 50% lethality against human non small cell lung NCI-H226 cell line. It is filed as functional. Conditions: read-out: LC50 (the source's name).
The subject of another assay is SK-MEL-2. The experiment in a line: In vitro concentration required to produce 50% lethality against human melanoma SK-MEL-2 cell line. It is filed as functional. The note with it: read-out: LC50 (the source's name).
Assay [3] can be described thus: In vitro concentration required to produce 50% lethality against human prostate DU-145 cell line. Format: functional. Conditions: read-out: LC50 (the source's name).
In another assay the test system is OVCAR-5. The assay is described as follows: In vitro concentration required to produce 50% lethality against human ovarian OVCAR-5 cell line. Conditions: read-out: LC50 (the source's name). Format: functional.
In a further assay the test system is KM12. The assay is described as follows: In vitro concentration required to produce 50% lethality against human colon KM12 cell line. It is filed as functional. The note with it: read-out: LC50 (the source's name).
Another assay relates to SF-539. The experiment in a line: In vitro concentration required to produce 50% lethality against human CNS SF-539 cell line. It is filed as functional. The note with it: read-out: LC50 (the source's name).
The subject of the next assay is NCI-H522. The assay is described as follows: In vitro concentration required to produce 50% lethality against human non small cell lung NCI-H522 cell line. Format: functional. The note with it: read-out: LC50 (the source's name).
Another assay relates to 786-0. The experiment in a line: In vitro concentration required to produce 50% lethality against human renal 786-0 cell line. It is filed as functional. Conditions: read-out: LC50 (the source's name).
The subject of another assay is PC-3. The experiment in a line: In vitro concentration required to produce 50% lethality against human prostate PC-3 cell line. It is filed as functional. Conditions: read-out: LC50 (the source's name).
Assay [4] is described as follows: In vitro concentration required to produce 50% lethality against human CNS […] cell line. It is filed as functional. The note with it: read-out: LC50 (the source's name).
The next assay relates to Malme-3M. The assay is described as follows: In vitro concentration required to produce 50% lethality against human melanoma MALME-3M cell line. Conditions: read-out: LC50 (the source's name). It is filed as functional.
In the next assay the test system is A498. The assay is described as follows: In vitro concentration required to produce 50% lethality against human renal A-498 cell line. The note with it: read-out: LC50 (the source's name). It is filed as functional.
For the next assay, the system named is MDA-MB-231. The experiment in a line: In vitro concentration required to produce 50% lethality against human breast MDA-MB-231/ATCC cell line. Format: functional. The note with it: read-out: LC50 (the source's name).
For the next assay, the system named is SK-MEL-5. The assay is described as follows: In vitro concentration required to produce 50% lethality against human melanoma SK-MEL-5 cell line. Format: functional. The note with it: read-out: LC50 (the source's name).
The next assay deals with UACC-62. The experiment in a line: In vitro concentration required to produce 50% lethality against human melanoma UACC-62 cell line. It is filed as functional. Conditions: read-out: LC50 (the source's name).
For the next assay, the system named is RXF 393. The experiment in a line: In vitro concentration required to produce 50% lethality against human renal RXF 393 cell line. It is filed as functional. The note with it: read-out: LC50 (the source's name).
A further assay concerns OVCAR-3. The experiment in a line: In vitro concentration required to produce 50% lethality against human ovarian OVCAR-3 cell line. Format: functional. Conditions: read-out: LC50 (the source's name).
In another assay the test system is M14. The experiment in a line: In vitro concentration required to produce 50% lethality against human melanoma M14 cell line. Format: functional. The note with it: read-out: LC50 (the source's name).
For another assay, the system named is T47D. The experiment in a line: In vitro concentration required to produce 50% lethality against human breast T47D cell line. Conditions: read-out: LC50 (the source's name). Format: functional.
Another assay deals with SNB-19. The assay is described as follows: In vitro concentration required to produce 50% lethality against human CNS SNB-19 cell line. It is filed as functional. Conditions: read-out: LC50 (the source's name).
In a further assay the test system is MDA-MB-435. The assay is described as follows: In vitro concentration required to produce 50% lethality against human breast MDA-MB-435 cell line. Format: functional. The note with it: read-out: LC50 (the source's name).
The test system of the next assay is EKVX. The assay is described as follows: In vitro concentration required to produce 50% lethality against human non small cell lung EKVX cell line. Conditions: read-out: LC50 (the source's name). Format: functional.
The next assay deals with IGROV-1. The assay is described as follows: In vitro concentration required to produce 50% lethality against human ovarian IGROVI cell line. Format: functional. The note with it: read-out: LC50 (the source's name).

Usually ΔTm stands for the shift of the melting midpoint relative to a reference. Take `COc1cc2c(cc1OCCCCOc1ccc(-c3nc4ccccc4[nH]3)cc1)N=C[C@@H]1CCCN1C2=O`: the ΔTm in the assay on Calf thymus DNA [1] worked out at 4 °C; in the assay on Calf thymus DNA [2], 3.8 °C.
On the same counts, the results for `CN1CCN(c2ccc3[nH]c(-c4ccc(O)cc4)nc3c2)CC1` are 2.9 °C and 2.9 °C.
Regarding `COc1cc2c(cc1OCCCCOc1ccc(-c3nc4cc(N5CCN(C)CC5)ccc4[nH]3)cc1)N=C[C@@H]1CCCN1C2=O`, the ΔTm in the assay with Calf thymus DNA [1] and with Calf thymus DNA [2] was 15.5 °C each time.
Turning to `COc1cc2c(cc1OCCCCCOc1ccc(-c3nc4ccccc4[nH]3)cc1)N=C[C@@H]1CCCN1C2=O`, the ΔTm came to 11 °C with Calf thymus DNA [1] and 10.3 °C in the assay with Calf thymus DNA [2].
As for `COc1cc2c(cc1OCCCOc1ccc(-c3nc4ccc(N5CCN(C)CC5)cc4[nH]3)cc1)N=C[C@@H]1CCCN1C2=O`, the CC50 was 12.6 µM with BT-549; 21 µM with OVCAR-8; 18.7 µM in the assay with SN12C; 39.7 µM in the assay on TK-10; 17.4 µM with HOP-62; 23.5 µM with NCI-H226. Moreover, the CC50 with SK-MEL-2 stood at 10 nM; in assay [3] it was 33.7 µM; in the assay on OVCAR-5 it was 33.9 µM; in the assay on KM12 it was 45.2 µM; in the assay on SF-539, 10 nM; in the assay on NCI-H522 it was 10 nM. Moreover, the CC50 in the assay on 786-0 came out at 31.2 µM; with PC-3, 16.4 µM; in [4], 27.8 µM; with Malme-3M it was 34.4 µM; with A498, 10 nM; in the assay on MDA-MB-231 it was 13.5 µM. Besides, the CC50 in the assay on SK-MEL-5 came to 10 nM; in the assay with UACC-62, 10 nM; in the assay on RXF 393, 10 nM; in the assay with OVCAR-3, 34.6 µM; in the assay on M14 it was 10 nM; with T47D, 42.1 µM. Besides, the CC50 in the assay with SNB-19 is 47.5 µM; in the assay on MDA-MB-435 it was 10 nM; in the assay on EKVX it was 25.2 µM; in the assay with IGROV-1 it was 45.3 µM. Further, the shift in melting temperature (ΔTm) is 22.5 °C in the assay with Calf thymus DNA [1] and 16.6 °C in the assay on Calf thymus DNA [2].
With `COc1cc2c(cc1OCCCCCOc1ccc(-c3nc4cc(N5CCN(C)CC5)ccc4[nH]3)cc1)N=C[C@@H]1CCCN1C2=O`, the results for the ΔTm in the assay on Calf thymus DNA [1] and in the assay with Calf thymus DNA [2] were 22.6 °C and 22.4 °C, respectively.
Regarding `COc1cc2c(cc1OCCCOc1ccc(-c3nc4ccccc4[nH]3)cc1)N=C[C@@H]1CCCN1C2=O`, the ΔTm in the assay with Calf thymus DNA [1] came out at 11.4 °C; in the assay on Calf thymus DNA [2], 11 °C.
In the case of `COc1cc2c(cc1O)N=C[C@H]1CCCN1C2=O`, the thermal shift (ΔTm) in the assay on Calf thymus DNA [2] came to 0.3 °C.

The values are drawn from ChEMBL document CHEMBL1137859, “Synthesis of C8-linked pyrrolo[2,1-c][1,4]benzodiazepine-benzimidazole conjugates with remarkable DNA-binding affinity” (2004).
